# In ChEMBL document CHEMBL1135622, “Use of the Kohonen neural network for rapid screening of ex vivo anti-HIV activity of styrylquinolines” (J Med Chem, 2002):
# Assays:
# [1] = test system: Human immunodeficiency virus 1; experiment: Cytotoxicity (C) and percentage of dead cells at 100 uM concentration.; assay type: functional
# Procedure, shortened: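 CEM lymphocytes (RPMI-1640, 10% FCS) plated in triplicate and infected with cell-free HIV-1 NL4-3; virus removed after 2 h, drug at 100 µM added in DMSO in fresh medium for 72 h. Viability by MTT (7.5 mg/mL stock), 4 h at […], formazan dissolved in SDS/HCl, absorbance at 570 nm; value given as percentage of dead cells.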
# [2] = test system: Human immunodeficiency virus 1; experiment: Reduction of viral load in the cell supernatant.; assay type: functional, organism-based
# [3] = test system: Human immunodeficiency virus 1; experiment: Ex vivo activity against residual viruses (% of nontreated infected cells) in cell supernatant at 100 uM concentration.; assay type: functional
# [4] = test system: Human immunodeficiency virus 1; experiment: Inhibitory concentration against HIV-1 required for 50% reduction of viral load in the cell supernatant; Not reached.; assay type: functional, organism-based
SMILES,Cytotoxicity [1] [%],IC50 [2] [µM],RV [3] [%],NR [4]
O=C(O)c1cccc2ccc(/C=C/c3ccc(O)c(O)c3)nc12,0,12,0,
CC(=O)Nc1ccc(/C=C/c2ccc3ccc(C(=O)O)c(O)c3n2)cc1,88,,0,
O=C(O)c1ccc2ccc(/C=C/c3ccc(CO)cc3)nc2c1O,17,110,55,
O=C(O)c1ccc2ccc(/C=C/c3cc(O)c(O)c(O)c3)nc2c1O,90,,0,
O=C(O)c1ccc2ccc(/C=C/c3ccc(O)c(O)c3)nc2c1O,70,1.3,0,
O=C(O)c1ccc2nc(/C=C/c3ccc(O)c(O)c3)ccc2c1,0,20,4,
O=C(O)c1ccc2ccc(/C=C/c3ccc(O)cc3O)nc2c1O,26,80,42,
O=C(O)c1ccc2ccc(/C=C/c3ccsc3)nc2c1O,68,,0,
O=C(O)c1ccc2ccc(/C=C/c3ccc(F)c(F)c3)nc2c1O,91,30,2,
O=C(O)c1ccc2ccc(/C=C/c3cc(O)c(O)c(I)c3)nc2c1O,42,6.8,3,
O=C(O)c1ccc2ccc(/C=C/c3cc(O)cc(O)c3)nc2c1O,17,,55,Not reached
O=C(O)c1ccc2ccc(/C=C/c3cccnc3)nc2c1O,74,,74,Not reached
COc1cc(/C=C/c2ccc3ccc(C(=O)O)c(O)c3n2)ccc1O,48,3,12,
O=C(O)c1ccc2ccc(/C=C/c3cc(O)cc(/C=C/c4ccc5ccc(C(=O)O)c(O)c5n4)c3)nc2c1O,0,,100,Not reached
O=C(O)c1ccc2ccc(/C=C/c3ccc([N+](=O)[O-])cc3)nc2c1O,74,,6,
COc1cc(/C=C/c2ccc3ccc(C(=O)O)c(O)c3n2)cc(OC)c1O,17,9,0,
O=C(O)c1ccc2ccc(/C=C/c3cc(Br)c(O)c(Br)c3)nc2c1O,8,30,13,
O=C(O)c1ccc2ccc(/C=C/c3ccc4c(c3)OCO4)nc2c1O,40,10,4,
Oc1ccc(/C=C/c2ccc3cccc(O)c3n2)cc1O,78,,1,
O=C(O)c1cc(/C=C/c2ccc3ccc(C(=O)O)c(O)c3n2)ccc1O,0,80,24,
COc1ccc(/C=C/c2ccc3ccc(C(=O)O)c(O)c3n2)cc1O,57,54,0,
Nc1ccc(/C=C/c2ccc3ccc(C(=O)O)c(O)c3n2)cc1,40,50,8,
O=C(O)c1cccc2nc(/C=C/c3ccc(O)c(O)c3)ccc12,0,50,5,
O=C(O)c1cc(C(=O)O)c2ccc(/C=C/c3ccc(O)c(O)c3)nc2c1,0,15,5,
O=C(O)c1ccc2ccc(/C=C/c3ccccc3)nc2c1O,100,,0,
COc1cc(/C=C/c2ccc3ccc(C(=O)O)c(O)c3n2)cc(O)c1O,14,12,6,
O=C(O)c1ccc2ccc(/C=C/c3ccc(O)cc3)nc2c1O,50,95,26,
O=C(O)c1ccc2ccc(/C=C/c3ccco3)nc2c1O,0,,70,Not reached
COc1cc(/C=C/c2ccc3ccc(C(=O)O)cc3n2)ccc1O,30,20,17,
